Many of the other results were omitted from the sample, so hits are more common in it than they were.
Lmaj promast – Leishmania major promastigote growth inhibition; Leishmania major promastigotes, resazurin fluorescence viability; inhibition, % at 10 µM; hit rate 9% among 200,000; in the data active = inhibition above about 50%;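 also: promastigotes grown with compound for 44 hours at 28 °C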
Redox H2O2 prof – compounds producing H2O2 with reducing agent – biochemical, NIH compound library profiling, artefact control for MLSCN library redox annotation, primary screen. DTT-dependent redox cycling H2O2, phenol red/HRP absorbance; 100% = 100 µM peroxide control, 0% = buffer. activation, % at 10 µM. hit rate 0.03% among 200,000. AID 878;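 active = activation of at least 50% relative to the plate's high and low controls in the primary single-dose screen; inactive = activation below 50%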;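 also: compound incubated with DTT at 0.8 mM final as the reducing agent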
Hep lipid drop – modulators of hepatic lipid droplet formation; AML12 mouse hepatocytes, oleate lipid droplets, BODIPY imaging; inhibition, % at 6.5 µM; hit rate 0.4% among 240,000; AID 1656;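 active = lipid droplet intensity inhibited by at least 50%, with more than 500 cells counted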
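Assay system: AML12 hepatocytes (mouse); Probe or stimulus: oleic acid at 100 µM to induce lipid droplet formation; Dosing: compound at 6.5 µM only; Schedule: compound with oleate, overnight; Detection: fluorescence imaging, 20x objective, two fields per well; Measure: % inhibition of lipid droplet signal.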
MPTP inh – permeability transition pore inhibition. isolated mouse mitochondria, Ca2+ swelling absorbance, 30 min. inhibition, % at 10 µM. hit rate 1.4% among 360,000;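 active = inhibition of 50% or more, scaled per plate between neutral and stimulator controls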;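 also: 0% = DMSO wells given calcium and 100% = 1 mM EGTA wells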
T cruzi inh – T. cruzi replication inhibition; inhibition, % (no concentration beside the values); T. cruzi beta-gal in NIH3T3, luminescence, 90 h; AID 1885; hit rate 1.4% among 300,000;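 active = mean inhibition across valid replicates above about 55%, limit read from the data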;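 also: signal also drops with host cell toxicity which is not excluded here; 0% = plate median of DMSO wells and 100% = zero luminescence signal; higher percent means less beta-gal luminescence so fewer parasites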
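assay system = mouse NIH/3T3 fibroblasts infected with β-gal-expressing T. cruzi Tulahuen C4 | input = 5,000 NIH/3T3 host cells per well | buffer or medium = DMEM plus 2% FBS | timing = 3 h host attachment, then at least 90 h co-culture | measured by = GalScreen luminescence, 60 min | evaluation = luminescence reflecting intracellular parasite burden, expressed as percent inhibition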
Numbers without * were called inactive; · = no result shown.

SMILES	Lmaj promast	Redox H2O2 prof	Hep lipid drop	MPTP inh	T cruzi inh
CCSc1nc2ccccc2n1C(=O)/C=C\c1ccc(OC)c(OC)c1	89.7*	-3.0	·	0.3	-20.0
CCN1CCN(C(=S)c2ccc(OC)cc2)CC1	100.1*	-0.2	-7.3	-0.2	12.5
CC1=CSC2=NC(=O)/C(=C\c3cccn3-c3ccc([N+](=O)[O-])cc3)C(=N)N12	59.9*	0.1	-13.8	5.4	11.3
CC1COC(=O)C(NNc2ccc(Cl)c(Cl)c2)=N1 (stereo unspecified)	99.6*	4.8	15.3	3.1	-9.4
Cc1c(C(=O)NCc2ccc3c(c2)OCO3)sc(=O)n1Cc1cccc(F)c1	·	·	·	-2.6	·
COc1ccccc1C(CNC(=O)c1ccc(C)c(S(=O)(=O)N2CCCCC2)c1)N1CCCC1 (stereo unspecified)	·	·	·	-0.8	·
O=C(NC1CC2CCCC(C1)N2Cc1ccccc1)C1CCCCC1 (stereo unspecified)	83.6*	-1.7	-0.3	-1.6	21.1
O=C(/C=C/c1ccccc1)NC(=S)NNC(=O)Cc1cccs1	23.4	1.1	-1.0	2.3	-7.9
O=c1[nH]c(=S)[nH]c2c1C(c1ccc(Br)cc1)c1c([nH]c(=S)[nH]c1=O)O2	·	·	-5.4	0.3	0.3
C#CCN(C[C@H]1[C@H](OC(=O)NCc2ccccc2F)[C@H](OC(=O)NCc2ccccc2F)C[C@H]2C(=O)N(c3ccccc3)C(=O)[C@@H]12)S(=O)(=O)c1ccc(C)cc1	·	·	·	2.6	·
Cc1ccc(C(=O)/C=C/C(=O)c2ccc(C)cc2)cc1	100.6*	-1.8	4.4	-1.5	20.3
CCOC(=O)c1ccc(NC(=S)N(CCCN2CCCCC2)Cc2ccco2)cc1	92.9*	-0.7	-7.1	0.8	12.8
CCOC(=O)c1nc(Nc2ccc(N3CCC(C)CC3)cc2)c2ccccc2n1	52.9*	0.1	2.4	-1.2	49.0
O=[N+]([O-])c1cc(Oc2cccnc2)cc([N+](=O)[O-])c1	38.8	-0.1	-5.4	-2.0	60.5*
CC1CCc2c(C(=O)OCC(=O)Nc3cccc(S(=O)(=O)N4CCCCCC4)c3)csc2C1 (stereo unspecified)	83.2*	0.6	2.0	44.4	8.3
Cc1cccc(-n2cnc3c(c2=O)c2nc4ccccc4nc2n3Cc2ccco2)c1	·	·	1.7	-2.4	-14.0
COc1cccc(NC(=S)Nc2cccnc2)c1	50.6*	-0.4	1.3	1.8	-6.8
Cc1nc(-c2ccccn2)nc(N(C)c2ccccc2)c1Cl	·	·	-1.2	0.6	58.9*
CCCCN(Cc1ccccc1)C(=O)C1CCC(=O)N(CCc2ccccn2)C1 (stereo unspecified)	·	·	1.2	-0.2	-4.5
Cc1ccc(S(=O)(=O)N2CCN(C(=O)CN3C(=O)NC4(CCCC4)C3=O)CC2)c(C)c1	·	·	·	-1.1	10.5
CC(C)C[C@@H](CN1CCC[C@@H]1CN1C(=S)NC[C@@H]1Cc1ccc(O)cc1)N1C[C@H](Cc2ccc(O)cc2)N(CC2CCCCC2)C1=S	·	·	·	2.6	·
CCn1c(SCC(=O)N/N=C(/C)c2ccncc2)nc2ccccc21	·	·	5.8	2.7	-12.0
CN(C)CCCNC(=O)c1cc(C(=O)c2ccccc2)c[nH]1	·	·	-4.4	-0.2	44.9
OC(CC#CCN1CCCC1)(c1ccccc1)c1ccccc1	·	·	3.7	1.5	6.2
Cc1ccc(Cl)cc1N1CCN(C(=O)c2ccc3c(c2)CCN3S(C)(=O)=O)CC1	·	·	2.1	-0.8	17.3
SMILES	Lmaj promast	Redox H2O2 prof	Hep lipid drop	MPTP inh	T cruzi inh
COc1ccc(NC(=O)c2cccnc2)c(OC)c1	-1.9	-1.3	·	-0.2	2.1
C/C(Cl)=C\Cn1c(O)c(N=NC(N)=S)c2cc(Br)ccc21	36.6	-0.2	-1.0	0.4	76.7*
CCC(C)NC(=O)CSc1nc2ccccc2c(=O)n1Cc1ccc(OC)cc1 (stereo unspecified)	55.4*	0.1	9.2	3.1	1.8
CC(=Nc1ccc(Br)cc1)c1sc2ccccc2c1O	·	·	5.8	2.5	60.3*
COc1ccc(NC(=O)Cn2nnc(-c3ccccc3NC(=O)c3cccs3)n2)cc1	1.9	0.0	·	1.4	-23.7
COc1cc(CNc2ccc(N3CCCCC3)cc2)ccc1OCC(=O)NC(C)(C)C	·	·	-25.7	3.4	38.2
COc1ccc(OC)c(NC(=O)CN(c2ccc(C)cc2)S(=O)(=O)c2c(C)noc2C)c1	74.7*	0.6	·	-2.6	15.7
COC(=O)c1cccc(Nc2ncnc3ccc(C)cc23)c1	50.7*	0.2	·	0.4	1.4
O=C(OCc1cn([C@@H]2CN(Cc3cccs3)[C@@H](c3ccccc3)C[C@H]2O)nn1)c1ccccc1	·	·	·	0.1	·
